# Screens: PubChem, Broad Institute
# CAL PDZ FP-1 – CAL PDZ peptide-binding inhibitors, primary screen, biochemical, fluorescence polarization, Cer-tagged CAL PDZ, HTS; 0.02% of 330,000 active; purified CAL PDZ, TMR-peptide fluorescence polarization, 1 h; inhibition, % at 20 µM;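 active means highest replicate inhibition of at least 40%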;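 further: plate controls were DMSO neutral control wells for no effect and unlabeled competitor peptide control wells for full effect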
#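 Control set: unlabelled peptide and DMSO controls / Material: purified CerCALP PDZ construct / Timing: 1 h incubation at room temperature before polarization reading / Doses: 20 µM, one dose / Detection: fluorescence polarization (mP)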
# SIRT5 block – SIRT5 desuccinylase inhibitors, primary screen, biochemical, fluorescence imaging, single point, set 5; inhibition, % at 15 µM; 1.1% of 330,000 active; NAD-dependent protein deacylase sirtuin-5, mitochondrial (Homo sapiens), Q9NXA8; Purified SirT5, succinyl-peptide AMC, trypsin-coupled fluorescence; AID 652115, 2013; in the data active means inhibition above about 15%; inconclusive means no clear call, values can overlap the other calls
# Target sequence (Q9NXA8 whole entry, looked up): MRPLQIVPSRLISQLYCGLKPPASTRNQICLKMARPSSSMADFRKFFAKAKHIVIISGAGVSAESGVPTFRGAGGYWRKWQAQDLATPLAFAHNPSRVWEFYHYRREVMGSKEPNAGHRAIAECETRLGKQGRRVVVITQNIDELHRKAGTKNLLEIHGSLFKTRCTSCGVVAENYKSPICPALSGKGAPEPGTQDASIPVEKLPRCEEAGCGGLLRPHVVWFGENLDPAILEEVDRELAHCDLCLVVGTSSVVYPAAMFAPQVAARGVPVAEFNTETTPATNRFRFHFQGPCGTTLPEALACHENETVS
# DENV2 CPE – inhibitors of DENV2 cytopathic effect, primary screen, cell-based, plate reader, single concentration; DENV2-infected cells, cytopathic effect rescue; CPE inhibition, % at 9.99 µM; 1.7% of 350,000 active; in the data active means CPE inhibition above about 20%, passing the limit was not always enough; inconclusive means no clear call, values can overlap the other calls; tested in BHK-21 cells;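 further: 0% = median of neutral control wells and 100% = median of positive control wells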
# CAL PDZ FP-2 – untagged CAL PDZ binding inhibitors, primary screen, biochemical, fluorescence polarization, HTS. Golgi-associated PDZ and coiled-coil motif-containing protein (Homo sapiens), Q9HD26. purified CAL PDZ, TMR-peptide fluorescence polarization, 1 h. inhibition, % at 24.9 µM. 0.92% of 300,000 active. AID 602252, 2012;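 active means mean inhibition of at least 30% with at least half of replicates also reaching 30%; inconclusive means no clear call, values can overlap the other calls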;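 further: 0% = DMSO neutral control and 100% = excess unlabeled competitor peptide PRC23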
# ERAP1 HTS inh – human ERAP1 aminopeptidase inhibitors, primary screen, biochemical, single point, plate reader. Endoplasmic reticulum aminopeptidase 1 (Homo sapiens), Q9NZ08. 0.15% of 340,000 active. inhibition, % at 10.7 µM. recombinant ERAP1, Leu-AMC fluorescence, 60 min;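 active means mean replicate inhibition of at least 30%, or all replicates individually reaching that 30% level; inactive means mean below 30% and not every replicate reaching it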;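 further: 0% = neutral control wells and 100% = L-leucinethiol positive control wells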
# S100A4 MyoIIA – inhibitors of S100A4-myosin IIA peptide binding, primary screen, biochemical, fluorescence polarization, TAMRA-MyoIIA peptide; AID 652163, 2013; 0.14% of 360,000 active; inhibition, % at 10.7 µM; Protein S100-A4 (Homo sapiens), P26447;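 active means mean inhibition of at least 70% across replicates, with every replicate also reaching that level; inconclusive means mean inhibition reaches 70% but some replicates fall short; inactive means mean inhibition below 70%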
# Target sequence (P26447 whole entry, looked up): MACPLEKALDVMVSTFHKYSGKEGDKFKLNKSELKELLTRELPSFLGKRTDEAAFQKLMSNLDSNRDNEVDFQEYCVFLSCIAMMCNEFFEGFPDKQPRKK
#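 Material: S100A4 monomer (human). Medium: Calcium-containing HEPES buffer, pH 7.2. Probe or stimulus: labelled myosin peptide probe, 5 nM. Compound dosing: one concentration per compound. Timing: polarization read 5 min after assay mix addition, stable 5–60 min. Benchmarks: DMSO as neutral control, TFP as positive control.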
# An asterisk follows results filed as active; ? = inconclusive; / = no result shown. An excerpt weighted towards active compounds, which were near 2.9% of everything screened.
SMILES,CAL PDZ FP-1,SIRT5 block,DENV2 CPE,CAL PDZ FP-2,ERAP1 HTS inh,S100A4 MyoIIA
CCOC(=O)c1c(C)[nH]c(C(=O)CN2C(=O)NC3(CCCC3)C2=O)c1C,-1,2,-2,-2,-3,-6
CCCC(=O)Nc1ccc2c(c1)C(=O)N(C)C[C@H](OC)[C@H](C)CN(Cc1ccccn1)[C@@H](C)CO2,/,-8,-2,/,-1,4
CC1CCC(C(C)C)C(OCC(O)CNC(C)c2ccccc2)C1 (stereo unspecified),0,1,/,4,5,-5
Cc1cc(OCC(=O)Nc2nnc(C3CC3)s2)ccc1C(C)C,0,-2,0,45*,-1,-9
COC(=O)C[C@@H]1C[C@@H]2c3cc(NS(C)(=O)=O)ccc3O[C@@H]2[C@@H](CO)O1,/,-8,-3,/,-1,-6
COc1ccc(NC(=O)N2CCCCN3[C@H](C2)[C@@H](c2ccc(C#Cc4ccccc4)cc2)[C@@H]3CO)cc1,/,16*,-6,/,2,3
COc1cccc(CN(C)C(=O)c2ccc(S(=O)(=O)Nc3cccc(C)c3C)cc2)c1OC,/,17*,0,/,4,6
CCC(=O)N(CC)C[C@@H]1[C@@H](c2ccccc2)[C@H](CO)N1C(C)=O,/,1,20*,/,-4,-14
C[C@@H]1CCCCO[C@H](CN(C)Cc2ccccc2)[C@H](C)CN([C@H](C)CO)C(=O)c2cc(NC(=O)Cc3ccccc3)ccc2O1,/,16*,9,/,-2,8
CCCCC(=O)Nc1nn(CC(C)C)c2nc3ccccc3cc12,1,/,/,30*,/,/
Cc1ccc(S(=O)(=O)N(C)C[C@@H]2OCCCC[C@H](C)Oc3ccc(NC(=O)C4CCCCC4)cc3C(=O)N([C@@H](C)CO)C[C@H]2C)cc1,/,/,-2,/,/,/
CO[C@H]1CN(C)C(=O)c2cc(NC(=O)c3ccccc3F)ccc2OC[C@@H](C)N(C(C)=O)C[C@@H]1C,/,2,70*,/,-8,-6
C[C@@H]1CCCCO[C@H](CN(C)CC2CCCCC2)[C@H](C)CN([C@H](C)CO)C(=O)c2cc(NC(=O)Nc3ccc(C(F)(F)F)cc3)ccc2O1,/,100*,9,/,0,-13
CCOc1ccc2nc(NC(=O)CN3CCN(CC)CC3)sc2c1,0,-1,44*,-3,-1,0
O=C(O)c1cccc(Nc2nc(-c3ccc([N+](=O)[O-])cc3)nc3ccccc23)c1,0,3,3,-1,-4,-22
Cc1noc(C)c1C(=O)N(C)C[C@@H]1OCc2ccccc2-c2c(n(C)c3ccccc23)C(=O)N([C@H](C)CO)C[C@H]1C,/,17*,-5,/,-4,-7
COc1ccc2o/c(=N\O)c(C(=O)Nc3ccc(C)cc3)cc2c1,0,0,25*,80*,0,5
CN(C(=O)c1ccc(NC(=O)Cc2ccc(NC(=O)C3CCN(C(=O)C4CCCCC4)CC3)cc2)cc1)C1CCCC1,0,-3,86*,-4,-1,13
CO[C@H]1CN(C)C(=O)c2ccc(NC(=O)NC(C)C)cc2OC[C@H](C)N(C)C[C@@H]1C,/,-4,-1,/,0,5
CCCNC(=O)C1CCC(CNS(=O)(=O)c2ccc3c(c2)CC(C)N3C(C)=O)CC1 (stereo unspecified),0,-1,0,82*,-1,3
C#CCOCCOCCOCCNc1nc(N2CCN(C(=O)CCCCCCCCCCNC(=O)[C@H](CO)n3cc(CCCSC)nn3)CC2)nc(N2CCN(C(=O)CCCCCCCCCCNC(=O)[C@H](CO)n3cc(CCCSC)nn3)CC2)n1,1,-1,121*,-1,-5,30
COc1ccccc1NC(=O)N1CCCCN2[C@H](CO)[C@H](c3ccc(-c4cccc(C)c4)cc3)[C@@H]2C1,/,15,22*,/,4,1
CCN1[C@@H]2c3ccc(/C=C/c4ccccc4)c(=O)n3C[C@H]1[C@H](CO)[C@H]2C(=O)NCc1ccccn1,/,-105,-3,/,0,7
CC(C)c1ccc(NC(=O)Nc2nc(C(N)c3ccccc3Cl)cs2)cc1 (stereo unspecified),/,/,23*,/,-3,-10
Cc1ccc(S(=O)(=O)N[C@@H]2CC[C@@H](CC(=O)NCc3ccccc3F)O[C@H]2CO)cc1,/,-2,10,/,-3,-52
SMILES,CAL PDZ FP-1,SIRT5 block,DENV2 CPE,CAL PDZ FP-2,ERAP1 HTS inh,S100A4 MyoIIA
COc1ccc(S(=O)(=O)N2C[C@@H](O)COC[C@H]3O[C@H](CC(=O)NCCN4CCCCC4)CC[C@@H]32)cc1,/,/,-2,/,/,/
O=C(NCCCc1ccncc1)C1CCC(=O)N(Cc2cccc(C(F)(F)F)c2)C1 (stereo unspecified),-2,1,11,3,-4,-7
COc1ccc(C(=O)N/N=C/c2c(CO)cnc(C)c2O)cc1,0,-4,?,0,33*,-2
Cc1cccc(C(=O)NCC(=O)OCC(=O)c2cc(C)n(CC3CCCO3)c2C)c1 (stereo unspecified),0,0,1,89*,5,-2
CCCNC(=O)C[C@H]1CC[C@@H]2[C@H](COC[C@H](O)CN2C(=O)c2cccnc2)O1,/,-7,-6,/,-2,-7
C[C@H]1CN([C@@H](C)CO)C(=O)c2c(c3ccccc3n2C)-c2ccccc2CO[C@@H]1CN(C)C(=O)Nc1ccccc1C(F)(F)F,/,7,3,/,0,0
C[C@H](CO)N1C[C@H](C)[C@@H](CN(C)C(=O)Cc2ccncc2)Oc2ncc(C#C[C@@H](C)O)cc2C1=O,/,0,-2,/,1,1
O=C(NC(CC(=O)N1CCN(c2ccccc2)CC1)c1ccccc1)c1ccccc1 (stereo unspecified),/,/,-6,/,-3,-1
COc1ccc(S(=O)(=O)Nc2ccc3c(c2)CC(=O)N([C@@H](C)CO)C[C@@H](C)[C@H](CN(C)Cc2ccc(C(F)(F)F)cc2)O3)cc1,/,24*,-2,/,-1,-20
C[C@@H]1CN([C@H](C)CO)C(=O)Cc2cc(N(C)C)ccc2O[C@H]1CN(C)Cc1ccc(Oc2ccccc2)cc1,/,3,11,/,0,4
COc1cc(CN2CCNC(=O)C2CC(=O)N(C)CCC2CCOCC2)cc(OC)c1 (stereo unspecified),0,-3,5,-5,-5,2
CCOC(=O)N1CCN(C(=O)CCS(=O)(=O)c2cc3c(cc2Cl)NC(=O)CO3)CC1,-3,/,24*,5,/,-1
CN1C(=O)c2cc(NC(=O)c3cccs3)ccc2OC[C@H]2O[C@H](CC(=O)NCC(F)(F)F)CC[C@H]21,/,-6,0,/,2,-7
